# Published values of several laboratories.
# Lines come from different studies, so protocols differ.
# Target: Cyclin-dependent kinase 11A (CDK11A, Homo sapiens, UniProt Q9UQ88)
# Sequence (Q9UQ88 1-783, as in one of the studies): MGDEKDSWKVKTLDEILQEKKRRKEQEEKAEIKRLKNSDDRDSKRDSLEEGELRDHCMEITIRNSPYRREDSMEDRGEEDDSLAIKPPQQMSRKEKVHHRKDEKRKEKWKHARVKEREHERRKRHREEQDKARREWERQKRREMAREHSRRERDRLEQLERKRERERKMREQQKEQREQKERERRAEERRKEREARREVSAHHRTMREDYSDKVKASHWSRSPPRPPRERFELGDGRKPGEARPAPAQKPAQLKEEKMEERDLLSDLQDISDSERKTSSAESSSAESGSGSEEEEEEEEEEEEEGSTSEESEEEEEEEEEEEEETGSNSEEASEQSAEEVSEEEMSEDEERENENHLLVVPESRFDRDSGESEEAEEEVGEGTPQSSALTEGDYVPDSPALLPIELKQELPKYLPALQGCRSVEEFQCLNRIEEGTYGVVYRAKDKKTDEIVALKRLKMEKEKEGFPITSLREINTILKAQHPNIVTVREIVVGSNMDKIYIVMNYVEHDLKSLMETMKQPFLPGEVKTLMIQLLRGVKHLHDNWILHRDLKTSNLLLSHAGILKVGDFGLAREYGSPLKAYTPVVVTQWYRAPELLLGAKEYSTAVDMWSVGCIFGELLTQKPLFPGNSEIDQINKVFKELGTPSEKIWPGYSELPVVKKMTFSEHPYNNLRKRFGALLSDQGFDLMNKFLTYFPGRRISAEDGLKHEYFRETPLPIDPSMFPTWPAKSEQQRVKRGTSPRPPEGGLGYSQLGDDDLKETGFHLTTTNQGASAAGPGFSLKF
Structure (SMILES),effect on,method,tested at,remaining binding [%]
O=C(c1ccc(Nc2ncc(Cl)c(-c3cc4ccccc4s3)n2)cc1)N1CCC(N2CCCC2)CC1,binding,competition with immobilised ligand,1 µM,85
C[C@@H]1CCN(c2nccc(-c3cnn4ncccc34)n2)C1,binding,,1 µM,85
O=C(NCC1CCOCC1)c1n[nH]cc1NC(=O)c1c(F)cccc1F,binding,competition with immobilised ligand,1 µM,91
O=C(c1ccc(Nc2ncc(Cl)c(-c3ccc(Cl)s3)n2)cc1)N1CCC(N2CCCC2)CC1,binding,competition with immobilised ligand,1 µM,39
O=C(NCc1ncc(C(F)(F)F)cc1Cl)c1ccc2c(c1)C1(CCS(=O)(=O)CC1)[C@@H](C1CC1)N2S(=O)(=O)c1ccc(F)cc1,binding,competition with immobilised ligand,1 µM,100
CCN1CCN(Cc2ccc(C(=O)Nc3ccc(C)c(Oc4ccc5c(c4)CC(=O)N5)c3)cc2C(F)(F)F)CC1,binding,competition with immobilised ligand,1 µM,100
CCC(=O)N[C@H]1CC[C@@H](C(=O)N(C)c2ccc(-c3nc4ccccc4o3)cc2)C1,cell-free assay,competition with immobilised ligand,1 µM,97
COc1ccnn2ncc(-c3ccnc(N(C)C)n3)c12,binding,,1 µM,100
CC(=O)N1CCC(c2ccc(C(=O)NC3=NCCN3)cc2C(F)(F)F)CC1,binding,competition with immobilised ligand,1 µM,100
O=C(NCCCN1CCOCC1)c1ccc(Nc2nccc(-c3cc4ccccc4s3)n2)cc1,binding,competition with immobilised ligand,1 µM,56
CN(c1nccc(-c2cnn3ncccc23)n1)C1CC1,binding,,1 µM,100
CNC(=O)c1ccc(Nc2ncc(C(F)(F)F)c(NCc3nccnc3N(C)S(C)(=O)=O)n2)cc1,binding,competition with immobilised ligand,0.1 µM,77
C=CC(=O)N1CCC(C(=O)NCC(=O)N2CCN(c3nc(-c4cnc(N)nc4C(F)F)nc(N4CCOCC4)n3)CC2)CC1,binding,competition with immobilised ligand,1 µM,97
CN(C)c1nccc(-c2cnn3ncccc23)n1,binding,,1 µM,92
C[C@@H](c1ccc(-n2cnc3c(N)ncnc32)cc1)N1CCc2nn(C)c(Cc3ccccc3)c2C1=O,binding,competition with immobilised ligand,0.1 µM,100
Cc1noc([C@H]2C[C@@H](c3ccc(C(F)(F)F)cc3)CN(C(=O)N3CCS(=O)(=O)C3)C2)n1,binding,competition with immobilised ligand,1 µM,100
N[C@H]1CCN(c2nccc(-c3cnn4ncccc34)n2)C1,binding,,1 µM,82
Cn1cc(Cl)c2c(Oc3c(F)cc(Nc4cc(Cl)nc(N)n4)cc3F)ccnc21,binding,competition with immobilised ligand,0.1 µM,100
F[C@@H]1CCN(c2nccc(-c3cnn4ncccc34)n2)C1,binding,,1 µM,100
COc1cnc(Nc2cccc(S(N)(=O)=O)c2)nc1N1CCN(c2ccccc2)CC1,binding,competition with immobilised ligand,1 µM,93
